RGS16-Gao HTS: regulators of human RGS16-Galphao interaction. O15492+P09471. bead-based flow cytometry RGS16-Galphao binding, fluorescence; actives lie on both sides. binding response (% of control), % at 10 µM. 220,000 compounds, 0.38% hits. AID 1441;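 note: Galphao activated by GDP with aluminum fluoride before binding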
Target sequence (O15492 whole entry, looked up): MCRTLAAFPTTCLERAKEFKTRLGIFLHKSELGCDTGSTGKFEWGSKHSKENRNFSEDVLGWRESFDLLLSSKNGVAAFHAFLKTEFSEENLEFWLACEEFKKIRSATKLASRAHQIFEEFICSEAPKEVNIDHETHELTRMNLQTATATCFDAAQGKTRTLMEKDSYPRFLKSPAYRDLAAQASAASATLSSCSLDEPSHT
Target sequence (P09471 whole entry, looked up): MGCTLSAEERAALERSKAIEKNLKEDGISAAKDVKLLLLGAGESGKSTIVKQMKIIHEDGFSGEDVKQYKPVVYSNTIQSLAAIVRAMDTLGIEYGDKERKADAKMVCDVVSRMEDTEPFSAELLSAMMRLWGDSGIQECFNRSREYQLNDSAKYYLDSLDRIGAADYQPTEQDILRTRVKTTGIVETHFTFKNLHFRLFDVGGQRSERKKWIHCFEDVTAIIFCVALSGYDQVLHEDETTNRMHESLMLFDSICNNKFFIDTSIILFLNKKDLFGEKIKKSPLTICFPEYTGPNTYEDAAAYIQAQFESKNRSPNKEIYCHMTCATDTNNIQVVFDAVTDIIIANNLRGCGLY
RGS4-Gao reg: modulates binding of RGS4 to human Galphao; Multiplexed bead flow cytometry; actives lie on both sides; binding response (% of control), % at 10 µM; 220,000 compounds, 0.33% hits; in the data active = binding response below about 49% or above about 150%; inactive = in between;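 note: fluorescent Galphao activated with aluminum fluoride binding bead-coupled RGS4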
Target sequence (P09471 whole entry, looked up): as above
RGS8-Gao: regulators of human RGS8-Galphao interaction; P09471; multiplexed bead flow cytometry, RGS8-Galphao binding; actives lie on both sides; response (percent of control binding), % at 10 µM; 220,000 compounds, 0.34% hits; in the data active = response below about 60% or above about 140%; inactive = in between;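 note: Galphao activated as the GDP aluminium fluoride complex binding bead-coupled RGS8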
RGS7-Gao reg: human RGS7-Galphao interaction regulation. P09471. Multiplexed bead flow cytometry, RGS7-Galphao binding; actives lie on both sides. binding response (% of control), % at 10 µM. 220,000 compounds, 0.35% hits. AID 1439; in the data active = binding response below about 49% or above about 150%; inconclusive = no clear call, values can overlap the other calls; inactive = in between;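 note: fluorescent Galphao held in activated GDP-AlF4 state binding bead-coupled RGS7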
ABCB1 inh: blocks JC-1 efflux by human ABCB1 transporter | inhibition, % at 6.6 µM | CCRF-Adr cells, flow cytometry | 190,000 compounds, 0.067% hits; in the data active = inhibition above about 40%;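 note: higher value means more JC-1 retained so stronger ABCB1 efflux block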
ABCG2 inh: blocks JC-1 efflux by human ABCG2 transporter | Q9UNQ0 | IgMXP3 cells, flow cytometry | inhibition, % at 6.6 µM | 190,000 compounds, 0.1% hits;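 active = inhibition above 80%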
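Test system: IgMXP3 (ABCG2) plus far-red-tagged CCRF-Adr (ABCB1) cells / Amount: 3 million cells/mL in well / Reagent: JC-1 transporter substrate / Timing: 10 min compound exposure, 25 °C / Signal: flow cytometry, 530 nm JC-1 signal / Read-out: percent efflux inhibition, scaled nicardipine 100% to DMSO 0% / Benchmarks: nicardipine as high control, DMSO as low control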
RGS4-Gao HTS: modulates binding between human RGS4 and Galphao | shares compounds with RGS16-Gao HTS | 1,600 compounds, 99% hits | AID 1504 | RGS4–Galpha-o binding response, % at 10 µM | multiplexed bead flow cytometry, RGS–Galpha-o binding;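 note: fluorescently labeled Galpha-o bound to GDP with aluminium fluoride binding biotinylated RGS beads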
Biotin-avidin: biotin-avidin bead binding disruption counter-screen | shares compounds with RGS16-Gao HTS | streptavidin beads, fluorescein-biotin binding, flow cytometry | inhibition, % at 10 µM | 1,700 tested, under 10 active;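 active = inhibition above 50%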;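 note: median green fluorescence of gated singlet beads compared with DMSO control wells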
RGS8-Gao single: RGS8-Galphao interaction regulation, single point confirmation. bead-based flow cytometry RGS8-Galphao binding, fluorescence; actives lie on both sides. shares compounds with RGS16-Gao HTS. binding response (% of control), % at 10 µM. 1,700 compounds, 3% hits. AID 1836; in the data active = binding response below about 72% or above about 130%; inactive = in between;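 note: Galphao activated as GDP AlF4 complex before binding bead RGS8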
RGS7-Gao confirm: RGS7-Galphao interaction regulation, single point confirmation | AID 1837 | response (percent of control binding), % at 10 µM | bead-based flow cytometry RGS7-Galphao binding; actives lie on both sides | shares compounds with RGS16-Gao HTS | 1,700 compounds, 7.8% hits; in the data active = response below about 75% or above about 130%; inactive = in between;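 note: fluorescent Galphao activated with GDP and aluminum fluoride binding bead-coupled RGS7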
RGS16-Gao single: RGS16-Galphao interaction regulation, single point confirmation; shares compounds with RGS16-Gao HTS; bead-based flow cytometry, RGS16-Galphao binding; actives lie on both sides; response (% of control binding), % at 10 µM; 1,700 compounds, 4% hits; in the data active = response below about 74% or above about 130%; inactive = in between;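 note: Galphao activated as the GDP aluminium fluoride complex binding bead-coupled RGS16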
RGS4-Gao confirm: confirmation of regulators of human RGS4-Galphao interaction; binding response (% of control), % at 10 µM; RGS4-Galphao binding, multiplexed bead flow cytometry; actives lie on both sides; 1,700 compounds, 4% hits; AID 1840; shares compounds with RGS16-Gao HTS; in the data active = binding response below about 74% or above about 130%; inactive = in between
RGS19-Gao single: confirmation of regulators of human RGS19-Galphao interaction. bead-based flow cytometry RGS19-Galphao binding; actives lie on both sides. shares compounds with RGS16-Gao HTS. 1,700 compounds, 5% hits. AID 1841. response (percent of control binding), % at 10 µM; in the data active = response below about 50% or above about 160%; inactive = in between
Of the large screens only hits and unclear results are named; the others gave an inactive call (follow-up assays come after a bar, where shown); [ ] = remark or other dose. Sampled rows, rich in hits. Any-hit rate of the full collection: about 0.83%. Unless noted, the rule behind the calls is not given here.

Cc1ccc(-c2nn3c(C)nnc3c3ccccc23)cc1S(=O)(=O)NCCO	RGS7-Gao reg 172[activator] | RGS4-Gao HTS 115 | Biotin-avidin inactive | RGS8-Gao single inactive | RGS7-Gao confirm inactive | RGS16-Gao single inactive | RGS4-Gao confirm inactive | RGS19-Gao single inactive
COC(=O)CNC(c1ccccc1)c1cc(Br)ccc1NC(C)=O (stereo not given)	none | Biotin-avidin inactive | RGS8-Gao single inactive | RGS7-Gao confirm inactive | RGS16-Gao single inactive | RGS4-Gao confirm inactive | RGS19-Gao single inactive
NS(=O)(=O)c1ccc(NC(=O)Cc2c(F)cccc2Cl)cc1	none
COCCNc1nnnc2c1sc1nc(N3CCOCC3)c3c(c12)CCCC3	none
Cc1nc2c(C)cccc2c2c1COC2	RGS7-Gao reg inconclusive (no result: ABCB1 inh, ABCG2 inh)
CC(C)(C)NC(=O)NC(=O)COC(=O)c1cc[n+]([O-])cc1	RGS7-Gao reg 212.5[activator] | RGS4-Gao HTS 125.9 | Biotin-avidin inactive | RGS8-Gao single inactive | RGS7-Gao confirm inactive | RGS16-Gao single inactive | RGS4-Gao confirm inactive | RGS19-Gao single inactive
O=C(COC(=O)c1ccc2c(c1)OCO2)NCc1ccc2c(c1)OCO2	none
Cc1ccc(C)c(Sc2ccc(NC(=O)CCl)cc2)c1	RGS16-Gao HTS 299[activator] | RGS4-Gao HTS 115
COc1ccc(-c2[nH]ncc2CN(C)CCN2CCOCC2)cc1F	RGS16-Gao HTS -4.7, RGS4-Gao reg -6.3, RGS8-Gao 6.9, RGS7-Gao reg -15 | Biotin-avidin inactive | RGS8-Gao single inactive | RGS7-Gao confirm inactive | RGS16-Gao single inactive | RGS4-Gao confirm inactive | RGS19-Gao single inactive
CCOC(=O)C1CCN(C(=O)CSc2ccc(Cl)cc2)CC1	RGS16-Gao HTS 8.3, RGS4-Gao reg 49, RGS8-Gao 49 | Biotin-avidin inactive | RGS8-Gao single inactive | RGS7-Gao confirm inactive | RGS16-Gao single inactive | RGS4-Gao confirm inactive | RGS19-Gao single inactive
CN1C(=O)N(CN2CCCCC2)C2C1N(C)C(=O)N2CN1CCCCC1 (stereo not given)	RGS8-Gao 154[activator] | RGS4-Gao HTS 127
Cc1ccc2nc(C)c3c(c2c1)COC3	RGS4-Gao reg -73, RGS8-Gao 17, RGS7-Gao reg -40 | Biotin-avidin inactive | RGS8-Gao single inactive | RGS7-Gao confirm inactive | RGS16-Gao single inactive | RGS4-Gao confirm inactive | RGS19-Gao single inactive
Cc1ccc(-c2nn(CC(N)=O)c(=O)c3ccccc23)cc1S(=O)(=O)N(C)C	none
CCOc1ccc(Nc2nc(Cl)nc(NCCO)n2)cc1	none
CC(=O)Nc1cccc(NC(=O)CSc2nnnn2-c2ccc3c(c2)OCO3)c1	RGS7-Gao reg inconclusive (no result: ABCB1 inh, ABCG2 inh)
COc1ccc(N(CC(=O)NCc2cccs2)S(=O)(=O)c2c(C)n[nH]c2C)cc1	RGS16-Gao HTS 14, RGS8-Gao 58 | RGS4-Gao HTS 75
O=C(NCCc1cnn(-c2ccccc2)c1)c1cc(COc2c(F)cccc2F)on1	none
CCOC(=O)CNC(=O)CNC(=O)c1nn(-c2ccc(OC)c(Cl)c2)c(=O)c2ccccc12	none
Cc1cccc(NC(=O)CSc2nc(C)c(Cc3ccccc3)c(=O)[nH]2)c1C	none
CCCCNC1CCS(=O)(=O)C1 (stereo not given)	none (no result: RGS16-Gao HTS, RGS4-Gao reg, RGS8-Gao, RGS7-Gao reg) | Biotin-avidin inactive | RGS8-Gao single inactive | RGS7-Gao confirm inactive | RGS16-Gao single inactive | RGS4-Gao confirm inactive | RGS19-Gao single inactive
CCC(=O)Nc1cc(ON=C(C)C)cc([N+](=O)[O-])c1	RGS4-Gao reg -40, RGS8-Gao 34, RGS7-Gao reg -15 | Biotin-avidin inactive | RGS8-Gao single inactive | RGS7-Gao confirm inactive | RGS16-Gao single inactive | RGS4-Gao confirm inactive | RGS19-Gao single inactive
C=CCN=C(NC#N)SCC(=O)NC(C)(C)C	RGS4-Gao reg -27.7, RGS7-Gao reg 45.5 | Biotin-avidin inactive | RGS8-Gao single inactive | RGS7-Gao confirm inactive | RGS16-Gao single inactive | RGS4-Gao confirm inactive | RGS19-Gao single inactive
CCOC(=O)C1=NN(c2cccc(C)c2)C2(S1)SC(C(C)=O)=C(C)N2c1ccccc1 (stereo not given)	none (no result: RGS16-Gao HTS, RGS4-Gao reg, RGS8-Gao, RGS7-Gao reg) | Biotin-avidin inactive | RGS8-Gao single inactive | RGS7-Gao confirm inactive | RGS16-Gao single inactive | RGS4-Gao confirm inactive | RGS19-Gao single inactive
CC1Cc2cc(/C(O)=C3/C(=O)C(=O)N(CCN4CCOCC4)C3c3cccc(O)c3)ccc2O1 (stereo not given)	none
CC1(C)[C@@H](O)CC[C@]2(C)C3C(O)C=C4[C@H]5C[C@@](C)(C(=O)O)CC[C@]5(C)CC[C@]4(C)[C@]3(C)CC[C@@H]12 (stereo not given in full)	RGS7-Gao reg inconclusive (no result: ABCB1 inh, ABCG2 inh)
O=C(CSc1cccc[n+]1[O-])NC(=O)c1ccc(OC(F)F)cc1	RGS7-Gao reg inconclusive
O=C(O)CCC(=O)Nc1sc2c(c1C(=O)Nc1cccc3ccccc13)CCCCC2	RGS4-Gao reg 192.6[activator], RGS8-Gao 173.5[activator], RGS7-Gao reg 190.5[activator] | Biotin-avidin inactive | RGS8-Gao single inactive | RGS7-Gao confirm inactive | RGS16-Gao single inactive | RGS4-Gao confirm inactive | RGS19-Gao single inactive
O=C(C1CCN(S(=O)(=O)c2cccnc2)CC1)N1CCN(c2cccc(Cl)c2)CC1	RGS4-Gao reg 35, RGS8-Gao 27, RGS7-Gao reg 11 | Biotin-avidin inactive | RGS8-Gao single inactive | RGS7-Gao confirm inactive | RGS16-Gao single inactive | RGS4-Gao confirm inactive | RGS19-Gao single inactive
O=C(C1CCCN(Cc2nc(-c3cccs3)no2)C1)N1CCOCC1 (stereo not given)	none
CCCCc1ccc(NC(=O)CN2NS(=O)(=O)c3ccccc3C2=O)cc1	RGS16-Gao HTS -6.9 | RGS4-Gao HTS 86.6

Compound activity from PubChem.
